Data on five compounds can be found in ChEMBL document CHEMBL1149594, “Synthesis and HCV inhibitory properties of 9-deaza- and 7,9-dideaza-7-oxa-2'-C-methyladenosine” (Bioorg Med Chem, 2007).

In series [1] the test system is Hepatitis C virus. As to the kind of experiment: Antiviral activity against HCV genotype 1b in Huh7 cells assessed as inhibition of viral RNA replication after 24 hrs by ribonuclease protection assay. To be noted: Huh-7, 24 h. In kind it is functional, organism-based, Hepacivirus hominis. The method in brief: (§1)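 Huh-7 (HB-1) cells carrying a subgenomic bicistronic neomycin-resistance replicon from HCV genotype 1b. Compound incubated with cells 24 h or 72 h. Intracellular replicon RNA then quantified by in situ ribonuclease protection. EC50 taken as the mean of at least two separate determinations.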

Series [2] concerns Hepatitis C virus. As to the kind of experiment: Antiviral activity against HCV genotype 1b in Huh7 cells assessed as inhibition of viral RNA replication after 72 hrs by ribonuclease protection assay. The class given is functional, organism-based, Hepacivirus hominis. To be noted: Huh-7, 72 h. The method in brief:
as §1

Series [3] can be described thus: Cytotoxicity against Huh7 cells after 24 hrs by MTS assay. In kind it is cell-based, Huh-7. To be noted: human. Summed up:
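Nucleoside cytotoxicity in the replicon-bearing Huh-7 cells, measured by MTS assay after 24 h exposure. Result expressed as CC50.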
A general note: Tetrazolium dyes change colour on reduction, which living cells bring about.

By EC50 is commonly meant the concentration that produces a half-maximal response. The CC50 is the concentration giving 50% cytotoxicity. As to `C[C@@]1(O)[C@H](O)[C@@H](CO)O[C@H]1c1coc2c(N)ncnc12`, the values for the EC50 in series [1] and in series [2] were 22 µM and 8.1 µM, respectively. This compound also had a CC50 at 24 h in series [3] greater than 100 µM.

On to `C[C@@]1(O)[C@H](O)[C@@H](CO)O[C@H]1c1c[nH]c2c(N)ncnc12`, for which the EC50 was greater than 100 µM in series [1] and 59.7 µM in series [2]. In addition, the CC50 at 24 h in series [3] is greater than 100 µM.

As to `C[C@@]1(O)[C@H](O)[C@@H](CO)O[C@H]1n1cnc2c(N)ncnc21`, the EC50 in series [1] was 0.25 µM; in series [2], 0.2 µM. In addition, the CC50 at 24 h in series [3] is greater than 100 µM.

For `C[C@@]1(O)[C@H](O)[C@@H](CO)O[C@H]1n1ccc2c(N)ncnc21` [BETA-2'-C-METHYL-7-DEAZA-ADENOSINE], the EC50 in series [1] is 0.3 µM; in series [2], 0.11 µM. Besides, the CC50 at 24 h in series [3] is greater than 100 µM.

In the case of `CC(C)[C@H](N)C(=O)O[C@@H]1[C@@H](CO)O[C@@H](n2ccc(N)nc2=O)[C@]1(C)O` [VALOPICITABINE], the EC50 in series [1] is 7.45 µM; in series [2], 1.5 µM. The same compound registered a half-maximal cytotoxic concentration (CC50) at 24 h in series [3] greater than 100 µM.
